Hsp70 activator: switches on Hsp70 transcription; HeLa Hsp70 promoter luciferase reporter, luminescence; scaled: vehicle 0, proteasome-inhibitor control 100%; activation, % at 10 µM; 200,000 compounds, 0.04% hits; AID 1203;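 active = activation above the mean across all tested compounds plus 3 SD, cutoff set per campaign, cut at about 5.5% in these data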;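 note: 100% = MG132 at 30 µM as the positive control and 0% = DMSO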
Mdm2 ligase inh: inhibitors of human Mdm2 E3 ubiquitin ligase | Q00987 | 210,000 compounds, 0.11% hits | signal enhancement, % at 5 µM | AID 1230 | cell-based MDM2 ubiquitination luciferase reporter, 2 h; 0 = plate control, 100 = twice control, blank-subtracted;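 active = signal enhancement of 30% or more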;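 note: luminescence tracks abundance of the self-degrading MDM2-luciferase fusion protein; higher signal means inhibition of MDM2 E3 ligase activity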
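test system = mammalian cells stably expressing self-ubiquitinating, self-degrading MDM2 E3–luciferase fusion | quantity = 2000 cells/well | incubation = cell settling 4 h, compound treatment 2 h, both 37 °C | signal = luminescence with SteadyLite reagent, 15 min at room temperature | evaluation = % enhancement relative to plate controls after blank subtraction | benchmarks = plate controls and plate blanks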
CHOP inh: CHOP inhibition in unfolded protein response. inhibition, % at 10 µM. AID 2732. 220,000 compounds, 3.8% hits. CHO-K1 CHOP-promoter luciferase, tunicamycin-induced, 15-18 h;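 active = compounds that reduced the stress-induced luciferase reporter signal by more than about 70% of percent inhibition, limit read from the data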;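 note: 0% = tunicamycin plus vehicle and 100% = wells without tunicamycin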
S1P3 antag: blocks the human S1P3 receptor | CHO S1P3 NFAT-BLA reporter, FRET fluorescence, antagonist mode | Q99500 | inhibition, % at 4.98 µM | 170,000 compounds, 0.27% hits;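 active = inhibition above the plate cutoff, the mean inhibition of test wells on that plate plus 3 SD, cut at about 28% in these data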;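 note: cells challenged with S1P at its EC80 of 0.8 µM; blue over green emission ratio from cleaved BLA substrate after 4 h stimulation; 0% = S1P-stimulated wells and 100% = unstimulated DMSO-only wells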
Target sequence (Q99500 whole entry, looked up): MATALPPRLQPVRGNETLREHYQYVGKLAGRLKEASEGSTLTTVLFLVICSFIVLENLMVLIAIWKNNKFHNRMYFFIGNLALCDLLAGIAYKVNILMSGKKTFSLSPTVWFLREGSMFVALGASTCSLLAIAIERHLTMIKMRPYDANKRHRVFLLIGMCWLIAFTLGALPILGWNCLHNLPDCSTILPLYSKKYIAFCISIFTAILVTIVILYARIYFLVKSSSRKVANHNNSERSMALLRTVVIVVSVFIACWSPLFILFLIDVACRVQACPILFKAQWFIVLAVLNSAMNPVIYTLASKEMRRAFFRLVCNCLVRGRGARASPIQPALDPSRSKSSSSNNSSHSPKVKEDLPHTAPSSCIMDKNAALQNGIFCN
* marks the source's active call; other numbers are inactive results; / = no result shown. Rows were chosen to be rich in hits. Some 4% of all compounds tested hit in one or more screens of this group.

SMILES	Hsp70 activator	Mdm2 ligase inh	CHOP inh	S1P3 antag
O=C(Cn1cncc1-c1ccc([N+](=O)[O-])cc1)Nc1cccc2ccccc12	0	-1	92*	-14
O=Cc1[nH]c2ccccc2c1N(C(=O)CCl)c1ccccc1	/	-3	87*	-9
CCOC(=O)c1c(NC(=O)CN(CC)CC)sc2c1CCN(C(=O)OCC)C2	0	-11	75*	20
CS(=O)(=O)c1ccc(C(=O)OCc2nnc(-c3ccccc3)o2)cc1[N+](=O)[O-]	0	15	88*	5
CCc1c(C)sc2nc(SCC(=O)Nc3cc(C)on3)n(CCOC)c(=O)c12	-1	-17	78*	/
COc1ccc(-c2nnn(CCc3nn[nH]n3)n2)cc1	0	/	/	/
O=C(CSc1nnc(-c2cc3ccccc3cc2O)n1Cc1ccco1)c1ccc(F)cc1	-1	-15	85*	-4
CCOc1ccc(OCc2cccc(C(=O)N3CCOCC3)c2)cc1	-1	-74	86*	-18
Clc1ccc(N=c2ssnc2Cl)nc1	0	-32	103*	7
Cc1cc(Cl)ccc1OCC(=O)NCCOc1nc(N2CCCCC2)nc(N2CCOCC2)n1	0	-23	89*	/
O=C(NCc1ccco1)C(c1ccccc1)N(C(=O)Cc1cccs1)c1ccccc1F (stereo unspecified)	0	-8	18	/
Nc1[nH]n2c(=O)c3c(nc2c1N=Nc1ccccc1)CCCC3	0	-7	-86	/
CCC(=O)c1c(NCCc2ccccc2)cc(C)oc1=O	0	-2	-19	-5
COc1cc(Cl)c(C)cc1NC(=O)CSc1cc(Cl)ccc1Cl	0	-8	23	1
CCCCNC(=O)[C@H](CSCc1ccccc1)N1Cc2ccccc2C1=O	0	/	1	-3
Cc1cccc(NC(=O)c2cc(NC(=O)C3CCCCC3C(=O)O)ccc2N2CCCCC2)c1 (stereo unspecified)	0	-7	77*	17
CC(C)COP(=O)(OCC(C)C)C(Nc1ccccc1)c1ccc2c(c1)OCO2 (stereo unspecified)	0	4	76*	/
Cc1c(N=Nc2c(-c3ccc([N+](=O)[O-])cc3)[nH]n(C(N)=S)c2=O)cccc1[N+](=O)[O-]	0	-18	106*	0
CC1Cc2ccccc2N1C(=O)Cc1cccs1 (stereo unspecified)	0	0	71*	19
CC1(C)Oc2ccc3ccc(=O)oc3c2/C(=C/Nc2ccccn2)C1=O	0	-12	92*	10
CCC(CC)C(=O)OCC(=O)NC12CC3CC(CC(C3)C1)C2	0	-5	33	/
c1cncc(-c2nc(NCC3COc4ccccc4O3)c3ccccc3n2)c1 (stereo unspecified)	0	-11	49	/
Cc1cc(=O)oc2cc(OCC(=O)OC(C)C(=O)NC3CCCC3)ccc12 (stereo unspecified)	0	-11	4	12
CC1(c2ccc(OC(F)F)cc2)NC(=O)N(CC(=O)Nc2ccc3c(c2)OCO3)C1=O (stereo unspecified)	-1	3	14	6
Cc1cccc(NC(=O)c2cc3n(n2)C(C(F)(F)F)CC(c2ccc4c(c2)OCO4)N3)c1 (stereo unspecified)	0	-23	71*	18
SMILES	Hsp70 activator	Mdm2 ligase inh	CHOP inh	S1P3 antag
CC(C)[C@H](CO)N(Cc1cccc(F)c1)c1nc(Nc2cccc(Cl)c2)c2ncn(C(C)C)c2n1	/	13	10	/
CCOC(=O)c1ccc(NC(=O)C(C)Sc2nc(O)c(-c3ccccc3)c(=O)[nH]2)cc1 (stereo unspecified)	0	-2	21	1
CCCCNS(=O)(=O)c1ccc2nc(-c3cccnc3)cc(C(=O)NC(C)C)c2c1	0	/	5	-4
N#Cc1cnn(-c2cccc(Cl)c2)c1N	0	-8	-12	-2
O=c1cc2c(nn1Cc1c(Cl)cccc1Cl)-c1ccccc1CC2	0	-4	85*	/
COc1cc(/C=C2\SC(=S)N(c3cccnc3)C2=O)ccc1O	/	/	90*	0
CN(C)CCCNC(=O)c1ccc(=O)[nH]n1	/	-5	5	0
CCOC(=O)C(C)Oc1c(C(=O)OC)sc2ncccc12 (stereo unspecified)	0	-4	15	-12
CC(C)c1ccc(CNc2ccc([N+](=O)[O-])cn2)cc1	0	-2	83*	10
C=CCN=C1NN=C(c2ccc3c(c2)OCCO3)CS1	0	-80	71*	-10
CCCc1nc(SC2CCCC2)c2c(=O)n(C)c(=O)n(C)c2n1	/	-2	75*	-13
COc1ccc(-c2csc(NC(=O)c3ccccc3NS(=O)(=O)c3ccc(F)c(F)c3)n2)cc1	0	-44	79*	-7
COc1cc(CNC2CCCCCC2)cc(OC)c1O	0	-14	9	-41
N#CC(c1ccccc1)N(CCCCl)C(=O)c1ccccc1 (stereo unspecified)	0	/	-10	-12
COCC(=O)N/N=C/c1c(C)[nH]n(-c2ccccc2)c1=O	0	-17	73*	4

Screening data as filed in PubChem BioAssay.
